Converted amounts (≈) assume the structure as drawn.

Consider eight compounds from ChEMBL document CHEMBL1126988, “Quinolone antibacterials containing the new 7-[3-(1-aminoethyl)-1- pyrrolidinyl] side chain: the effects of the 1-aminoethyl moiety and its stereochemical configurations on potency and in vivo efficacy” (J Med Chem, 1993).

Assay type in all cases: functional
The test system of assay [1] is Streptococcus pyogenes. Description: Antibacterial activity measured as mouse protection against Streptococcus pyogenes C 203 after subcutaneous administration. The following applies: for ED50: Streptococcus pyogenes, C 203, sc, read-out: PD50.
Assay [2] deals with Streptococcus pyogenes. The assay is described as follows: Compounds were evaluated in vivo for antibacterial activity for mouse protection against Streptococcus pyogenes C 203 after oral administration. The following applies: for ED50: Streptococcus pyogenes, C 203, po, read-out: PD50.
For the next assay, the system named is Klebsiella pneumoniae. The assay is described as follows: Minimum inhibitory concentration was evaluated in vitro against Klebsiella pneumoniae MGH2. The method in brief: (§1)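 Standard microtitration broth assay against a panel of 10 Gram-positive and Gram-negative organisms. MIC read in µg/mL and averaged over multiple experiments.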
Assay [3] relates to Streptococcus pyogenes. Description: Minimum inhibitory concentration was evaluated in vitro against Streptococcus pyogenes C 203. The procedure, abridged:
as §1

For a further assay, the system named is Pseudomonas aeruginosa. The assay is described as follows: Minimum inhibitory concentration was evaluated in vitro against Pseudomonas aeruginosa UI-18. The procedure, abridged:
as §1

The test system of a further assay is Providencia rettgeri. The assay is described as follows: Minimum inhibitory concentration was evaluated in vitro against Providencia rettgeri M1771. The procedure, abridged:
as §1

The test system of assay [4] is Escherichia coli. Description: Antibacterial activity against Escherichia coli Vogel after oral administration in mouse. The settings on record: for ED50: Escherichia coli, po, read-out: PD50.
A further assay has as its system Streptococcus pneumoniae. The assay is described as follows: Minimum inhibitory concentration was evaluated in vitro against Streptococcus pneumoniae SV-1. The procedure, abridged:
as §1

For assay [5], the system named is Escherichia coli. The assay is described as follows: Antibacterial activity in vitro against Escherichia coli Vogel. The procedure, abridged: as §1
The subject of another assay is Enterococcus faecalis. Description: Minimum inhibitory concentration was evaluated in vitro against Enterococcus faecalis MGH-2. The procedure, abridged: as §1
The subject of assay [6] is Staphylococcus aureus. The assay is described as follows: Minimum inhibitory concentration was evaluated in vitro against Staphylococcus aureus H 228. The method in brief:
as §1

For the next assay, the system named is Enterobacter cloacae. Description: Minimum inhibitory concentration in vitro against Enterobacter cloacae MA 2646.
The test system of assay [7] is Staphylococcus aureus. The assay is described as follows: Minimum inhibitory concentration was evaluated in vitro against Staphylococcus aureus UC 76. The method in brief:
as §1

Assay [8] concerns Escherichia coli. The assay is described as follows: Antibacterial activity against Escherichia coli Vogel after subcutaneous administration in mouse. The settings on record: Escherichia coli, sc; read-out: PD50.
The mark [9] stands for this setting: Klebsiella pneumoniae, read-out: MIC.
Where [10] appears, read: Streptococcus pyogenes, read-out: MIC.
Where [11] appears, read: Pseudomonas aeruginosa, read-out: MIC.
[12] abbreviates: Providencia rettgeri, read-out: MIC.
[13] abbreviates: Streptococcus pneumoniae, read-out: MIC.
[14] abbreviates: Escherichia coli, read-out: MIC.
Setting [15] is: Enterococcus faecalis, read-out: MIC.
The mark [16] stands for this setting: Staphylococcus aureus, read-out: MIC.
Where [17] appears, read: Enterobacter cloacae, read-out: MIC.

In general, MIC refers to the lowest concentration found to suppress growth. As for `CC1(CN)CCN(c2c(F)c(N)c3c(=O)c(C(=O)O)cn(C4CC4)c3c2F)C1` (stereo unspecified), the figures for the ED50 in the assay with Streptococcus pyogenes [1], in the assay with Streptococcus pyogenes [2] and in the assay with Escherichia coli [8] were 1 mg/kg, 8 mg/kg and 1 mg/kg, respectively. The MIC with Klebsiella pneumoniae (setting [9]) came out at 0.1 µg/mL (≈ 0.255 µM); in the assay with Streptococcus pyogenes [3] (setting [10]), 0.013 µg/mL (≈ 0.0331 µM); in the assay with Pseudomonas aeruginosa (setting [11]), 0.8 µg/mL (≈ 2.04 µM); in the assay on Providencia rettgeri (setting [12]), 0.2 µg/mL (≈ 0.51 µM); in the assay on Streptococcus pneumoniae (setting [13]) it was 0.003 µg/mL (≈ 0.00765 µM); with Escherichia coli [5] (setting [14]), 0.2 µg/mL (≈ 0.51 µM). For the same compound, the MIC in the assay on Enterococcus faecalis (setting [15]) amounted to 0.025 µg/mL (≈ 0.0637 µM); with Staphylococcus aureus [6] (setting [16]), 0.013 µg/mL (≈ 0.0331 µM); in the assay with Enterobacter cloacae (setting [17]), 0.1 µg/mL (≈ 0.255 µM); in the assay on Staphylococcus aureus [7] (setting [16]), 0.003 µg/mL (≈ 0.00765 µM). In the assay on Escherichia coli [4], this compound gave a PD50 of 9 mg/kg.

For `O=C(O)c1cn(C2CC2)c2cc(N3CCNCC3)c(F)cc2c1=O` [CIPROFLOXACIN], the MIC stood at 0.05 µg/mL (≈ 0.151 µM) in the assay with Klebsiella pneumoniae (setting [9]), 1.6 µg/mL (≈ 4.83 µM) in the assay on Streptococcus pneumoniae (setting [13]) and 3.1 µg/mL (≈ 9.36 µM) with Staphylococcus aureus [6] (setting [16]). Moreover, the values for the ED50 with Escherichia coli [4] and in the assay on Escherichia coli [8] were 1 mg/kg and 0.3 mg/kg, respectively.

As to `NC1CCN(c2c(F)cc3c(=O)c(C(=O)O)cn(C4CC4)c3c2F)C1` (stereo unspecified), the ED50 amounted to 2 mg/kg in the assay on Streptococcus pyogenes [1], 8 mg/kg in the assay with Streptococcus pyogenes [2] and 1 mg/kg in the assay with Escherichia coli [4]. In addition, the MIC came to 0.1 µg/mL (≈ 0.286 µM) in the assay with Pseudomonas aeruginosa (setting [11]), 0.05 µg/mL (≈ 0.143 µM) in the assay with Providencia rettgeri (setting [12]), 0.05 µg/mL (≈ 0.143 µM) in the assay on Enterococcus faecalis (setting [15]) and 0.025 µg/mL (≈ 0.0716 µM) in the assay on Enterobacter cloacae (setting [17]).

Take `CC(N)C1CCN(c2c(F)cc3c(=O)c(C(=O)O)cn(C4CC4)c3c2C(F)(F)F)C1` (stereo in doubt; 36F-R,R): the results for the PD50 with Streptococcus pyogenes [1] and in the assay on Streptococcus pyogenes [2] were 2 mg/kg and 3 mg/kg, respectively. Further, the MIC in the assay on Klebsiella pneumoniae was 0.8 µg/mL (≈ 1.87 µM); against Streptococcus pyogenes [3], 0.1 µg/mL (≈ 0.234 µM); with Pseudomonas aeruginosa, 6.3 µg/mL (≈ 14.7 µM); with Providencia rettgeri (setting [12]), 0.8 µg/mL (≈ 1.87 µM); against Streptococcus pneumoniae, 0.1 µg/mL (≈ 0.234 µM); against Escherichia coli [5] it was 0.8 µg/mL (≈ 1.87 µM). Besides, the MIC is 0.2 µg/mL (≈ 0.468 µM) in the assay with Enterococcus faecalis, 0.1 µg/mL (≈ 0.234 µM) in the assay on Staphylococcus aureus [6], 0.4 µg/mL (≈ 0.936 µM) in the assay with Enterobacter cloacae (setting [17]) and 0.025 µg/mL (≈ 0.0585 µM) against Staphylococcus aureus [7].

As for `CN[C@@H](C)[C@@H]1CCN(c2nc3c(cc2F)c(=O)c(C(=O)O)cn3C2CC2)C1`, the PD50 in the assay on Streptococcus pyogenes [1] worked out at 5 mg/kg; in the assay on Streptococcus pyogenes [2], 11 mg/kg. For the same compound, the MIC was determined as 0.2 µg/mL (≈ 0.534 µM) with Klebsiella pneumoniae; 0.1 µg/mL (≈ 0.267 µM) against Streptococcus pyogenes [3]; 1.6 µg/mL (≈ 4.27 µM) with Pseudomonas aeruginosa; 0.8 µg/mL (≈ 2.14 µM) in the assay with Providencia rettgeri; 0.1 µg/mL (≈ 0.267 µM) with Streptococcus pneumoniae; 0.1 µg/mL (≈ 0.267 µM) with Escherichia coli [5]. Moreover, the MIC amounted to 0.2 µg/mL (≈ 0.534 µM) against Enterococcus faecalis, 0.2 µg/mL (≈ 0.534 µM) with Staphylococcus aureus [6], 0.1 µg/mL (≈ 0.267 µM) in the assay on Enterobacter cloacae and 0.05 µg/mL (≈ 0.134 µM) against Staphylococcus aureus [7].

For the compound `CC(N)C1CCN(c2cc3c(c(N)c2F)c(=O)c(C(=O)O)cn3C2CC2)C1` (mixture of isomers), the ED50 was determined as 4 mg/kg with Streptococcus pyogenes [1] and 18 mg/kg in the assay on Streptococcus pyogenes [2]. Besides, the MIC came to 0.05 µg/mL in the assay with Klebsiella pneumoniae (setting [9]); 0.003 µg/mL with Streptococcus pyogenes [3] (setting [10]); 0.4 µg/mL in the assay on Pseudomonas aeruginosa (setting [11]); 0.1 µg/mL with Providencia rettgeri (setting [12]); 0.003 µg/mL with Streptococcus pneumoniae (setting [13]); 0.025 µg/mL with Escherichia coli [5] (setting [14]). Further, the MIC in the assay on Enterococcus faecalis (setting [15]) came out at 0.013 µg/mL; in the assay with Staphylococcus aureus [6] (setting [16]), 0.05 µg/mL; in the assay with Enterobacter cloacae (setting [17]), 0.025 µg/mL; in the assay with Staphylococcus aureus [7] (setting [16]), 0.003 µg/mL.

Consider `C[C@H](N)[C@H]1CCN(c2c(F)c(N)c3c(=O)c(C(=O)O)cn(C4CC4)c3c2F)C1` (stereo in doubt; 32F-S,S), for which the ED50 with Streptococcus pyogenes [1] is 7 mg/kg; in the assay with Streptococcus pyogenes [2], above 25 mg/kg. Moreover, the MIC in the assay on Klebsiella pneumoniae (setting [9]) worked out at 0.1 µg/mL (≈ 0.255 µM); against Streptococcus pyogenes [3], 0.05 µg/mL (≈ 0.127 µM); in the assay with Pseudomonas aeruginosa (setting [11]) it was 0.4 µg/mL (≈ 1.02 µM); in the assay with Providencia rettgeri (setting [12]), 0.4 µg/mL (≈ 1.02 µM); with Streptococcus pneumoniae (setting [13]), 0.025 µg/mL (≈ 0.0637 µM); with Escherichia coli [5] (setting [14]) it was 0.05 µg/mL (≈ 0.127 µM). Besides, the MIC was found to be 0.05 µg/mL (≈ 0.127 µM) in the assay on Enterococcus faecalis (setting [15]), 0.025 µg/mL (≈ 0.0637 µM) with Staphylococcus aureus [6] (setting [16]), 0.05 µg/mL (≈ 0.127 µM) in the assay on Enterobacter cloacae (setting [17]) and 0.013 µg/mL (≈ 0.0331 µM) in the assay with Staphylococcus aureus [7].

For `CN[C@@H](C)[C@H]1CCN(c2nc3c(cc2F)c(=O)c(C(=O)O)cn3C2CC2)C1`, the values for the ED50 with Streptococcus pyogenes [1] and in the assay on Streptococcus pyogenes [2] were 15 mg/kg and 23 mg/kg, respectively. Also, the MIC in the assay with Klebsiella pneumoniae (setting [9]) amounted to 0.4 µg/mL (≈ 1.07 µM); with Streptococcus pyogenes [3] (setting [10]), 0.4 µg/mL (≈ 1.07 µM); in the assay on Pseudomonas aeruginosa (setting [11]), 3.1 µg/mL (≈ 8.28 µM); with Providencia rettgeri (setting [12]) it was 0.8 µg/mL (≈ 2.14 µM); in the assay with Streptococcus pneumoniae (setting [13]) it was 0.4 µg/mL (≈ 1.07 µM); in the assay on Escherichia coli [5] (setting [14]), 0.2 µg/mL (≈ 0.534 µM). The MIC turned out to be 0.8 µg/mL (≈ 2.14 µM) with Enterococcus faecalis (setting [15]), 0.8 µg/mL (≈ 2.14 µM) with Staphylococcus aureus [6] (setting [16]), 0.4 µg/mL (≈ 1.07 µM) in the assay on Enterobacter cloacae (setting [17]) and 0.2 µg/mL (≈ 0.534 µM) in the assay on Staphylococcus aureus [7] (setting [16]).
